# Experimental data pooled from the literature.
# Organism: Mycobacterium tuberculosis
# Read-out: microbial growth
SMILES,test,test system,setting,MIC
FC(F)(F)c1ccc(CCNc2cc(-c3ccccn3)nc3nnc(C4CC4)n23)cc1,,H37RV,5 days,17 to 50 µM
NNC(=O)c1ccncc1,,H37RV,,0.125 µg/mL
CO[C@H]1/C=C/O[C@@]2(C)Oc3c(C)c(O)c4c(O)c(c(/C=N/N5CCN(C6CCCC6)CC5)c(O)c4c3C2=O)NC(=O)/C(C)=C\C=C\[C@H](C)[C@H](O)[C@@H](C)[C@@H](O)[C@@H](C)[C@H](OC(C)=O)[C@@H]1C,resazurin,H37RV,7 days,0.2 µg/mL
CCc1nc2[nH]c(=O)n(O)c(=O)c2s1,,,,46.4 µM
CCCCCc1ccc(Nc2cc(-c3ccccn3)nc3nncn23)cc1,,H37RV,,> 100 µM
COc1nc2ccc(Br)cc2cc1[C@@H](c1ccccc1)[C@@](O)(CCN(C)C)c1cccc2ccccc12,,H37RV,,0.31 µM
CCc1cc(=O)c2c(OCC(O)CNC(C)C)c3ccoc3c(OC)c2o1 (stereo not shown),resazurin,H37RV,21 days,64 µg/mL
CCOc1cc(C=NNC(N)=S)ccc1OC(=O)CN1C(=O)CSC1=O,resazurin,H37RV,,0.63 µM
[H]/N=C(/N)N[C@H]1[C@H](O)[C@@H](O)[C@H](O[C@@H]2O[C@@H](C)[C@](O)(C=O)[C@H]2O[C@@H]2O[C@@H](CO)[C@H](O)[C@@H](O)[C@@H]2NC)[C@@H](N/C(N)=N\[H])[C@@H]1O,resazurin,H37RV,21 days,0.25 µg/mL
Clc1ccc(CCNc2cc(-c3ccccn3)nc3nnc(C4CC4)n23)cc1,,H37RV,5 days,17 to 50 µM
C#CC[N+]1(CC)CCc2c(sc(NC(=O)c3c(F)c(F)c(F)c(F)c3F)c2C(=O)OCC)C1 (stereo not shown),,CDC1551,,5.8 µM
c1ccc(CCOc2cc(-c3ccccn3)nc3ncnn23)cc1,,H37RV,,> 100 µM
CCc1cc(=O)c2c(OCC3CO3)c3ccoc3c(OC)c2o1 (stereo not shown),resazurin,,21 days,64 µg/mL
CC(CNc1cc(-c2ccccn2)nc2nncn12)c1ccccc1 (stereo not shown),,H37RV,5 days,> 100 µM
CCc1cc(=O)c2c(O)c3ccoc3c(OC)c2o1,resazurin,H37RV,21 days,512 µg/mL
Nc1nc2[nH]c(=O)n(O)c(=O)c2s1,,,,> 100 µM
FC(F)Oc1ccc(CCNc2cc(-c3ccccn3)nc3nncn23)cc1,,H37RV,,1.1 µM
O=c1[nH]c2ncsc2c(=O)n1O,,,,27.4 µM
CC[C@@H](CO)NCCN[C@@H](CC)CO,resazurin,H37RV,,2.45 µM
Cc1ccc(CCNc2cc(C3CCCO3)nc3nncn23)cc1 (stereo not shown),,H37RV,,47 µM
COc1ccc(-c2oc3ccc(O)c(CN4CCCCC4)c3c2C(=O)NCc2cn(C[C@H]3O[C@H](O[C@H]4O[C@H](CO)[C@@H](O)[C@H](O)[C@H]4O)[C@H](O)[C@@H](O)[C@@H]3O)nn2)cc1,,CDC1551,,0.7 µM
[H]/N=C(/N)N[C@H]1[C@H](O)[C@@H](O)[C@H](O[C@@H]2O[C@@H](C)[C@](O)(C=O)[C@H]2O[C@@H]2O[C@@H](CO)[C@H](O)[C@@H](O)[C@@H]2NC)[C@@H](N/C(N)=N\[H])[C@@H]1O,resazurin,H37RV,5 days,1 µg/mL
O=c1[nH]c2nc(-c3ccccc3)sc2c(=O)n1O,,,,12.8 µM
[H]/N=C(/N)N[C@H]1[C@H](O)[C@@H](O)[C@H](O[C@@H]2O[C@@H](C)[C@](O)(C=O)[C@H]2O[C@@H]2O[C@@H](CO)[C@H](O)[C@@H](O)[C@@H]2NC)[C@@H](N/C(N)=N\[H])[C@@H]1O,resazurin,H37RV,,0.43 µM
NNC(=O)c1ccncc1,resazurin,H37RV,5 days,0.03 µg/mL
CCc1cc(=O)c2c(OCC(O)CNC(C)(C)C)c3ccoc3c(OC)c2o1 (stereo not shown),resazurin,H37RV,21 days,128 µg/mL
Fc1cccc(CCOc2cc(-c3ccccn3)nc3ncnn23)c1,,H37RV,,> 100 µM
NNC(=O)c1ccncc1,resazurin,H37RV,7 days,0.05 µg/mL
CCOC(=O)c1c(-c2ccc(OC)cc2)oc2ccc(OCc3cn(C[C@H]4O[C@H](O[C@H]5O[C@H](CO)[C@@H](O)[C@H](O)[C@H]5O)[C@H](O)[C@@H](O)[C@@H]4O)nn3)c(CN3CCCCC3)c12,,CDC1551,,77.3 µM
NC(=S)NN=Cc1ccc(OC(=O)CN2C(=O)CSC2=O)c(Br)c1,resazurin,H37RV,,9.27 µM
CC(C)c1nc2[nH]c(=O)n(O)c(=O)c2s1,,,,65.4 µM
CCc1cc(=O)c2c(OCC(O)CN(CC)CC)c3ccoc3c(OC)c2o1 (stereo not shown),resazurin,,21 days,64 µg/mL
CO[C@H]1/C=C/O[C@@]2(C)Oc3c(C)c(O)c4c(O)c(c(/C=N/N5CCN(C)CC5)c(O)c4c3C2=O)NC(=O)/C(C)=C\C=C\[C@H](C)[C@H](O)[C@@H](C)[C@@H](O)[C@@H](C)[C@H](OC(C)=O)[C@@H]1C,resazurin,H37RV,,0.152 µM
CO[C@H]1/C=C/O[C@@]2(C)Oc3c(C)c(O)c4c(O)c(c(/C=N/N5CCN(C)CC5)c(O)c4c3C2=O)NC(=O)/C(C)=C\C=C\[C@H](C)[C@H](O)[C@@H](C)[C@@H](O)[C@@H](C)[C@H](OC(C)=O)[C@@H]1C,resazurin,,21 days,64 µg/mL
CO[C@H]1/C=C/O[C@@]2(C)Oc3c(C)c(O)c4c(O)c(c(/C=N/N5CCN(C)CC5)c(O)c4c3C2=O)NC(=O)/C(C)=C\C=C\[C@H](C)[C@H](O)[C@@H](C)[C@@H](O)[C@@H](C)[C@H](OC(C)=O)[C@@H]1C,,H37RA,,0.01 µM
NNC(=O)c1ccncc1,resazurin,H37RV,21 days,0.0625 µg/mL
O=[N+]([O-])c1cn2c(n1)OC[C@@H](OCc1ccc(OC(F)(F)F)cc1)C2,,H37RV,,0.31 µM
